Measurements taken from ChEMBL document CHEMBL1157201, “1,5-Disubstituted 1,2,3-triazoles as cis-restricted analogues of combretastatin A-4: Synthesis, molecular modeling and evaluation as cytotoxic agents and inhibitors of tubulin” (Bioorg Med Chem, 2008).

Key:
K562 = assay: Cytotoxicity against human K562 cells after 5 days by MTT assay; type: functional, cell-based; conditions: K562, 120 h
In short: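 K562 chronic myelogenous leukemia cells grown in antibiotic-free RPMI with 2-mercaptoethanol (2 μM), L-glutamine (2 mM) and 10% FCS, seeded at ca 40,000 cells/mL. DMSO-dissolved drug added as a serial dilution series, with a drug-free control. Incubated 37 °C, 5% CO2. MTT (3 mg/mL in PBS) added for 3 h, formazan dissolved in DMSO, OD read at 540 and 690 nm. IC50 derived graphically as percentage of control growth.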

Tubulin = Tubulin (Sus scrofa, UniProt P02554+P02550); assay: Inhibition of pig brain tubulin polymerization
In short: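 Porcine brain tubulin stored at -78 °C. Mixed with Mes buffer (0.1 M Mes, 1 mM EGTA, 0.5 mM MgCl2, pH 6.6) and GTP (stock 5 mM) plus drug in DMSO, in a plate prechilled 30 min at 4 °C. Absorbance at 350 nm followed 60 min at 25 °C against drug-only blanks and untreated controls. IC50 derived graphically as percentage of control assembly.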

SK-BR-3 = assay: Cytotoxicity against human SK-BR3 cells assessed as [3H]thymidine incorporation after 72 hrs by microplate scintillation counter; type: functional, cell-based
In short: (§1)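 RPMI 1640 with 2 mM L-glutamine, plus 5% FCS (WM35, WM239) or 10% FCS (SKOV, OVCAR, MDA-MB231, SK-BR 3); SK-BR 3 medium also had 12,5 µM insulin. 1 µCi [3H]thymidine label for the final 24 h. Controls got solvent-only medium. Values are medians of three experiments.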

[1] = Cytotoxicity against human SKOV cells assessed as [3H]thymidine incorporation after 72 hrs by microplate scintillation counter; type: functional, cell-based; in short: as §1
[2] = Cytotoxicity against human WM35 cells assessed as [3H]thymidine incorporation after 72 hrs by microplate scintillation counter; type: functional, cell-based; in short: as §1
[3] = Cytotoxicity against human WM239 cells assessed as [3H]thymidine incorporation after 72 hrs by microplate scintillation counter; type: functional, cell-based; in short: as §1
OVCAR = assay: Cytotoxicity against human OVCAR cells assessed as [3H]thymidine incorporation after 72 hrs by microplate scintillation counter; type: functional, cell-based; in short: as §1
MDA-MB-231 = assay: Cytotoxicity against human MDA-MB-231 cells assessed as [3H]thymidine incorporation after 72 hrs by microplate scintillation counter; type: functional, cell-based; in short: as §1

Row | IC50 (Tubulin) [nM] | SMILES | IC50 (K562) [nM] | other results
1 | – | COc1ccc(-c2cn(-c3cc(OC)c(OC)c(OC)c3)nn2)cc1[N+](=O)[O-] | > 10000 | –
2 | > 20000 | COc1ccc(-n2nncc2-c2cc(OC)c(OC)c(OC)c2)cc1N | 570 | –
3 | 7000 | COc1ccc(-c2cnnn2-c2cc(OC)c(OC)c(OC)c2)cc1 | 27 | –
4 | 12600 | COc1ccc(-c2cnnn2-c2cc(OC)c(OC)c(OC)c2)cc1O | – | –
5 | > 20000 | COc1ccc(-c2cnnn2-c2cc(OC)c(OC)c(OC)c2)cc1[N+](=O)[O-] | 460 | –
6 | – | COc1ccc(-n2nncc2-c2cc(OC)c(OC)c(OC)c2)cc1 | 4000 | –
7 | > 20000 | COc1ccc(-c2cn(-c3cc(OC)c(OC)c(OC)c3)nn2)cc1N | 1300 | –
8 | – | COc1ccc(-n2nncc2-c2cc(OC)c(OC)c(OC)c2)cc1Br | 3600 | –
9 | 14000 | COc1ccc(-n2nncc2-c2cc(OC)c(OC)c(OC)c2)cc1O | 410 | –
10 | – | COc1ccc(-n2nncc2-c2cc(OC)c(OC)c(OC)c2)cc1[N+](=O)[O-] | > 10000 | –
11 | – | COc1ccc(/C=C\c2cc(OC)c(OC)c(OC)c2)cc1O [COMBRETASTATIN A4] | 10 | IC50 (SK-BR-3): 5.1 nM; IC50 [1]: 3.3 nM; IC50 [2]: 2.5 nM; IC50 [3]: 2.8 nM; IC50 (OVCAR): 3.3 nM; IC50 (MDA-MB-231): 6 nM

Row | SMILES | IC50 (Tubulin) [nM] | IC50 (K562) [nM] | other results
12 | COc1ccc(-c2cnnn2-c2cc(OC)c(OC)c(OC)c2)cc1N | 4800 | 11 | IC50 (SK-BR-3): 4 nM; IC50 [1]: 4.9 nM; IC50 [2]: 3.9 nM; IC50 [3]: 5.1 nM; IC50 (OVCAR): 4.7 nM; IC50 (MDA-MB-231): > 10 nM
13 | COc1ccc(-c2cnnn2-c2cc(OC)c(OC)c(OC)c2)cc1Br | > 20000 | 57 | –
